# Assay results of several laboratories.
# Lines come from different studies, so protocols differ.
# Target: Muscarinic acetylcholine receptor M3 (CHRM3, Homo sapiens, UniProt P20309)
# Concentration: 10 µM
Compound,read-out,method,inhibition
CCN(CC)c1ccc(C2Nc3ccc(C(=O)c4ccccc4)cc3NC3=C2C(=O)CC(C)(C)C3)cc1 (stereo not drawn),ligand displacement,radioligand,43%
CCN(Cc1ccccc1C(F)(F)F)C(=O)C1CCN(S(=O)(=O)c2ccc3[nH]ncc3c2)CC1,ligand displacement,radioligand,14%
N#Cc1cc(Cn2c(N3CCCC3)nc3ccccc32)ccc1F,ligand displacement,,-31.1%
Ic1cccc2cnccc12,ligand displacement,radioligand,5%
CCCNc1nc2ccccc2n1Cc1ccc(Cl)cc1,ligand displacement,,-39.7%
Oc1cccc(Nc2nc(-c3ccc(F)cc3F)cs2)c1,cell-free assay,,-16.6%
O=C1N=C(N2CCCCN2)S/C1=C\c1ccc(F)cc1O,ligand displacement,radioligand,< 10%
O=C(Nc1ccc(S(=O)(=O)N2CCC(Cl)CC2)cc1)c1ccc([N+](=O)[O-])o1,ligand displacement,radioligand,13%
O=C(c1ccc(F)cc1)N(Cc1ccccc1)C1CCCCC1,cell-free assay,,17%
